Data taken from ChEMBL document CHEMBL1124818, “Synthesis and cardiac electrophysiological activity of aryl-substituted derivatives of the class III antiarrhythmic agent sematilide. Potential class I/III agents” (J Med Chem, 1990).
Values joined by “and” are separate entries in the source; they are usually repeats but may differ in a detail not shown here. Equal values may be shown once.

How the values were obtained:
[1] = Percent change from control value for Vmax at 10 uM of the compound.
Summary of the method: (§1)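 Microelectrode recording in Purkinje fibers; maximal depolarization rate (Vmax) measured at each test concentration, given as percent change from control, mean ± SEM; n per concentration may differ from APD experiments.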

[2] = Percent change from control value for Vmax at 0.1 uM of the compound.; summary of the method: as §1
Canis familiaris [3] = species: Canis familiaris; test: Duration of action potential was determined in vitro in Canine Purkinje fibers at 0.1 uM concentration.; type: functional, Canis lupus familiaris, Purkinje fiber
Summary of the method: (§2)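 Microelectrode recording in Purkinje fibers; action potential duration at 95% repolarization measured at each test concentration and expressed as percent change from control, mean ± SEM over the stated number of experiments.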

Cavia porcellus [4] = test: Percent change in the mean time to first Ouabain-induced arrhythmia was determined in Guinea pig at a dose of 10 mg/kg; type: functional
Summary of the method: (§3)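 Anesthetized guinea pigs, tracheal cannulation with room-air respiration, right jugular cannulated; 5 min equilibration, test agent intravenous, then 10 min later ouabain 40 μg/kg iv bolus plus 10 μg/kg/min infusion until arrhythmia. Percent change in mean time to first arrhythmia (n = 4-6) versus vehicle control (n = 3-4).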

Canis familiaris [5] = species: Canis familiaris; test: Duration of action potential was determined in vitro in Canine Purkinje fibers at 100 uM concentration.; type: functional, Canis lupus familiaris, Purkinje fiber; summary of the method: as §2
Canis familiaris [6] = species: Canis familiaris; test: Duration of action potential was determined in vitro in Canine Purkinje fibers at 10 uM concentration.; type: functional, Canis lupus familiaris, Purkinje fiber; summary of the method: as §2
Canis familiaris [7] = species: Canis familiaris; test: Duration of action potential was determined in vitro in Canine Purkinje fibers at 30 uM concentration.; type: functional, Canis lupus familiaris, Purkinje fiber; summary of the method: as §2
[8] = Percent change from control value for Vmax at 30 uM of the compound.; summary of the method: as §1
Canis familiaris [9] = species: Canis familiaris; test: Duration of action potential was determined in vitro in Canine Purkinje fibers at 1 uM concentration.; type: functional, Canis lupus familiaris, Purkinje fiber; summary of the method: as §2
[10] = Percent change from control value for Vmax at 100 uM of the compound.; summary of the method: as §1
[11] = Percent change from control value for Vmax at 1 uM of the compound.; summary of the method: as §1
Canis familiaris [12] = species: Canis familiaris; test: Duration of action potential in vitro against Canine Purkinje fibers; at 100 uM concentration.; type: functional, Canis lupus familiaris, Purkinje fiber; summary of the method: as §2
Canis familiaris [13] = species: Canis familiaris; test: Duration of action potential in vitro against Canine Purkinje fibers; at 30 uM concentration.; type: functional, Canis lupus familiaris, Purkinje fiber; summary of the method: as §2
Canis familiaris [14] = species: Canis familiaris; test: Duration of action potential in vitro against Canine Purkinje fibers; at 10 uM concentration.; type: functional, Canis lupus familiaris, Purkinje fiber; summary of the method: as §2
Canis familiaris [15] = species: Canis familiaris; test: Duration of action potential in vitro against Canine Purkinje fibers; at 1 uM concentration; type: functional, Canis lupus familiaris, Purkinje fiber; summary of the method: as §2
Cavia porcellus [16] = test: Percent change in the mean time to first Ouabain-induced arrhythmia was determined in Guinea pig at a dose of 3 mg/kg; type: functional; summary of the method: as §3
Canis familiaris [17] = test: Antiarrhythmic efficacy in vivo against PES model; type: functional; conditions: Canis lupus familiaris, Heart
Summary of the method: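 Conscious dogs 3-8 days after occlusion/reperfusion infarction (Karagueuzian method); programmed electrical stimulation induced two control arrhythmias before dosing, VF ended by DC countershock and sustained VT by burst pacing. After intravenous drug, reinduction attempted; efficacy counted when SVT/VF not inducible; per-dog effective dose recorded, non-responders to cumulative 10 mg/kg unless noted.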

Canis familiaris [18] = test: Antiarrhythmic efficacy in vivo against Harris model; type: functional; conditions: Canis lupus familiaris, Heart
Summary of the method: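 Conscious dogs studied 24 h after two-stage coronary occlusion infarction (Harris method), when ectopy exceeds 75%; test agent given intravenously. Efficacy counted as >30% decrease in ectopy; per-dog effective dose recorded, non-responders given cumulative 10 mg/kg unless otherwise noted.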

[19] = Percent change from control value for Vmax at 30 uM of the compound; summary of the method: as §1
Canis familiaris [20] = species: Canis familiaris; test: Duration of action potential was determined in vitro in Canine Purkinje fibers at 1 uM concentration; type: functional, Canis lupus familiaris, Purkinje fiber; summary of the method: as §2
[21] = Percent change from control value for Vmax at 10 uM of the compound; summary of the method: as §1
[22] = Percent change from control value for Vmax at 0.1 uM of the compound; summary of the method: as §1
[23] = Percent change from control value for Vmax at 1 uM of the compound; summary of the method: as §1
Canis familiaris [24] = species: Canis familiaris; test: Duration of action potential was determined in vitro in Canine Purkinje fibers at 10 uM concentration; type: functional, Canis lupus familiaris, Purkinje fiber; summary of the method: as §2
Canis familiaris [25] = species: Canis familiaris; test: Duration of action potential was determined in vitro in Canine Purkinje fibers at 30 uM concentration; type: functional, Canis lupus familiaris, Purkinje fiber; summary of the method: as §2
Canis familiaris [26] = species: Canis familiaris; test: Duration of action potential was determined in vitro in Canine Purkinje fibers at 0.1 uM concentration; type: functional, Canis lupus familiaris, Purkinje fiber; summary of the method: as §2
Canis familiaris [27] = species: Canis familiaris; test: Duration of action potential in vitro against Canine Purkinje fibers, at 10 uM concentration.; type: functional, Canis lupus familiaris, Purkinje fiber; summary of the method: as §2
Canis familiaris [28] = species: Canis familiaris; test: Duration of action potential in vitro against Canine Purkinje fibers, at 30 uM concentration.; type: functional, Canis lupus familiaris, Purkinje fiber; summary of the method: as §2
[29] = Percent change from control value for Vmax at 3 uM of the compound.; summary of the method: as §1
Canis familiaris [30] = species: Canis familiaris; test: Duration of action potential in vitro against Canine Purkinje fibers; at 3 uM concentration; type: functional, Canis lupus familiaris, Purkinje fiber; summary of the method: as §2
Cavia porcellus [31] = test: Percent change in the mean time to first Ouabain-induced arrhythmia was determined in Guinea pig at 10 mg/kg dose; type: functional; summary of the method: as §3
Canis familiaris [32] = species: Canis familiaris; test: Duration of action potential in vitro against Canine Purkinje fibers, at 3 uM concentration.; type: functional, Canis lupus familiaris, Purkinje fiber; summary of the method: as §2
Canis familiaris [33] = species: Canis familiaris; test: Duration of action potential in vitro against Canine Purkinje fibers, at 100 uM concentration.; type: functional, Canis lupus familiaris, Purkinje fiber; summary of the method: as §2

SMILES	Delta Vmax [1] [%]	Delta Vmax [2] [%]	Delta APD95 (Canis familiaris [3]) [%]	Change (Cavia porcellus [4]; dose 10 mg/kg) [%]	Delta APD95 (Canis familiaris [6]) [%]	Delta APD95 (Canis familiaris [7]) [%]	Delta Vmax [8] [%]	Delta APD95 (Canis familiaris [9]) [%]	Delta Vmax [11] [%]	Delta APD95 (Canis familiaris [15]) [%]	ED50 (Canis familiaris [17]) [mg/kg]	also measured
CCN(CC)CCN(C(=O)c1ccc(NS(C)(=O)=O)cc1)c1ccccc1.Cl	-12	-4	4	-9	52	38	-20	18	-3			Delta APD95 (Canis familiaris [5]): 45%; Delta Vmax [10]: -39%
CCN(CC)CC(NC(=O)c1ccc(NS(C)(=O)=O)cc1)c1ccccc1.Cl (stereo not given)	-13	6	4	61			-34		-2	21		Delta APD95 (Canis familiaris [12]): -20%; Delta APD95 (Canis familiaris [13]): -12%; Delta Vmax [10]: -76%; Delta APD95 (Canis familiaris [14]): -2%
CCN(CC)CCN(C(=O)c1ccc(NS(C)(=O)=O)cc1)c1c(C(C)C)cccc1C(C)C.Cl	-11				22			21	1		1	Change (Cavia porcellus [16]): 22%; ED50 (Canis familiaris [18]): 10 mg/kg
CCN(CC)CCN(C(=O)c1ccc(NS(C)(=O)=O)cc1)c1c(C)cccc1C.Cl	-3	-4	7	-8	30	40	-6	10	-2			
CCN(CC)CCN(C(=O)c1ccc(NS(C)(=O)=O)cc1)c1cccc2ccccc12.Cl	-13	2	10	-25			-16		-5	51	1	Delta APD95 (Canis familiaris [12]): 26%; Change (Cavia porcellus [16]): 8%; Delta Vmax [10]: -42%; Delta APD95 (Canis familiaris [14]): 64% and 37%
CCc1ccc(N(CCN(CC)CC)C(=O)c2ccc(NS(C)(=O)=O)cc2)cc1.Cl	4	5	12	20	70	62	-6	51	8			
CCN(CC)CCN(C(=O)c1ccc(NS(C)(=O)=O)cc1)c1ccc(NS(C)(=O)=O)cc1				22								Delta Vmax [19]: -6%; Delta APD95 (Canis familiaris [20]): 10%; Delta Vmax [21]: -3%; Delta Vmax [22]: -4%; Delta Vmax [23]: -2%; Delta APD95 (Canis familiaris [24]): 30%; Delta APD95 (Canis familiaris [25]): 40%; Delta APD95 (Canis familiaris [26]): 7%
CCN(CC)C(CNC(=O)c1ccc(NS(C)(=O)=O)cc1)c1ccccc1 (stereo not given)	-12	-4	11	-13			-15		-4	40		Delta APD95 (Canis familiaris [27]): 46%; Delta APD95 (Canis familiaris [28]): 52%
CCN(CC)CCN(C(=O)c1ccc(NS(C)(=O)=O)cc1)c1ccc(Cl)cc1	-8	3	9	18	64	60	-20	34	2			
CCN(CC)CCN(C(=O)c1ccc(NS(C)(=O)=O)cc1)c1ccc(OC)cc1.O=C(O)/C=C/C(=O)O	-3	0	8	15	82	66	-8	35	-3			
CCN(CC)C(CNC(=O)c1ccc(NS(C)(=O)=O)cc1)c1cccc2ccccc12 (stereo not given)	-4	1	4	0			-7		-2	29		Delta APD95 (Canis familiaris [27]): 34%; Delta APD95 (Canis familiaris [28]): 29%
CCN(CC)CC(NC(=O)c1ccc(NS(C)(=O)=O)cc1)c1cccc2ccccc12 (stereo not given)		-3	14						-20	10	1	Change (Cavia porcellus [4]; dose 3 mg/kg, in the assay text read “3 mg/kg” for “10 mg/kg”): 70%; Delta APD95 (Canis familiaris [27]): -14%; ED50 (Canis familiaris [18]): 2 mg/kg
O=C(NCC1CCCCN1)c1cc(OCC(F)(F)F)ccc1OCC(F)(F)F (stereo not given) [FLECAINIDE]	-30	2	-3						-6	-15	1	Delta Vmax [29]: -11%; Change (Cavia porcellus [16]): 51%; Delta APD95 (Canis familiaris [30]): -35%; ED50 (Canis familiaris [18]): 1 mg/kg; Delta APD95 (Canis familiaris [14]): -47%
CCN(CC)CC(=O)Nc1c(C)cccc1C [LIDOCAINE]	1			30	-25			-7	2			
C=C[C@H]1CN2CC[C@H]1C[C@@H]2[C@@H](O)c1ccnc2ccc(OC)cc12 [QUINIDINE]		0	2		-4	-17	-23	4	-1		1	Delta APD95 (Canis familiaris [5]): -14%; Change (Cavia porcellus [31]): 28%; ED50 (Canis familiaris [18]): 10 mg/kg
CCN(CC)CCNC(=O)c1ccc(NS(C)(=O)=O)cc1 [SEMATILIDE]	0	2	0						0	6	1	Delta APD95 (Canis familiaris [27]): 33%; Delta APD95 (Canis familiaris [32]): 14%; Delta Vmax [10]: 0%; Delta APD95 (Canis familiaris [28]): 51%; Delta APD95 (Canis familiaris [33]): 66%
